Bioassay records from PubChem BioAssay.
PG9 binder = small molecules binding HIV-1 gp120 antibody PG9 | TR-FRET gp120-PG9 antibody binding | inhibition, % at 6.7 µM | 360,000 tested, 0.43% active | AID 624416; in the data active means inhibition above about 8.5%
NR2E3 ag-1 = activates human NR2E3 receptor. 360,000 tested, 0.35% active. CHO-S Gal4-NCOR/VP16-NR2E3 two-hybrid, luciferase. inhibition of corepressor binding, % at 3.98 µM. Q9Y5X4. AID 602229;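 active means inhibition above the mean of all tested compounds plus 3 SD, cut at about 70% in these data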;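 further: higher means lower luciferase signal from less NR2E3 corepressor binding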
Neddylation inh = inhibitors of human cullin neddylation; TR-FRET cullin neddylation, biochemical; AID 651699; calls only at 25 µM; 360,000 tested, 0.58% active; in the data active means inhibition above about 36%
NR2E3 ag-2 = agonists of human nuclear receptor NR2E3; GST-NR2E3/biotin-RetCOR TR-FRET, 1536-well; AID 2300; 320,000 tested, 0.12% active; inhibition of corepressor binding, % at 4.78 µM;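 active means percent inhibition above the cutoff of mean plus 3 SD of all tested compounds, set per screening campaign, cut at about 20% in these data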
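Material – GST-tagged NR2E3 plus biotinylated RetCOR corepressor · Quantity – NR2E3 fusion 1.35 nM · Times – 5 h incubation at 4 °C · Medium – pH 7.5 Tris-based buffer · Technique – TR-FRET, Eu(K)-anti-GST donor, streptavidin-D2 acceptor, ex 340, em 617/671 nm · Benchmarks – high control biotin, low control 0.6% DMSO · Format – 1536-well plates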
Rev-erbA mod = modulators of human Rev-erb alpha DNA binding; P20393; Rev-erbα–FITC-DNA binding, fluorescence polarization, 90 min; activity, % at 10 µM; 370,000 tested, 0.79% active; AID 1259318;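 active means activity above about 14%, limit read from the data; passing the limit was not always enough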
Target sequence (P20393 whole entry, looked up): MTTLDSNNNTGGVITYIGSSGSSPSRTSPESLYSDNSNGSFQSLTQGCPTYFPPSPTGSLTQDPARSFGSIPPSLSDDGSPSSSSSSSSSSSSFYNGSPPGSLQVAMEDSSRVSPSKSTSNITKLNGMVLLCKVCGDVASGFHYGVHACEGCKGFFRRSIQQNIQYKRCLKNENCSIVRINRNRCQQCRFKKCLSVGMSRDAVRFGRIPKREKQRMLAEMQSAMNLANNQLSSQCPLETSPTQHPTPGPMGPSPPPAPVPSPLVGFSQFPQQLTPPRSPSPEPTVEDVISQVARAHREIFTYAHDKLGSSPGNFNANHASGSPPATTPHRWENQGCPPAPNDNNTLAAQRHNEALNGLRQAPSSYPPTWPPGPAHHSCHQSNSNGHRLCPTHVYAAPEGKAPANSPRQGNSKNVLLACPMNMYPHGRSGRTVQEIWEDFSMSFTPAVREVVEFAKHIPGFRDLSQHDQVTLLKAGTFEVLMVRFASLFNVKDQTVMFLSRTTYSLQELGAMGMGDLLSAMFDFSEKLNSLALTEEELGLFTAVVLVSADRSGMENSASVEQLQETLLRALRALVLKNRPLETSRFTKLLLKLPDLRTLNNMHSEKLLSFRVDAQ
PG9 binder conf = confirmation of small molecules binding HIV-1 gp120 antibody PG9; AID 651571; TR-FRET PG9 antibody binding, biochemical; shares compounds with PG9 binder; inhibition, % at 6.7 µM; 1,500 tested, 90% active; in the data active means inhibition above about 9%
PGV04 Ab binding = PGV04 control antibody binding, counter-screen | shares compounds with PG9 binder | TR-FRET PGV04 antibody-gp120 binding, biochemical | inhibition, % at 6.7 µM | 1,500 tested, 95% active; in the data active means inhibition above about 9.5%
PG9 bind DR = small molecules binding HIV-1 gp120 antibody PG9 | TR-FRET PG9 antibody-gp120 binding inhibition | 95 tested, under 10 active | IC50, µM | shares compounds with PG9 binder; in the data active means IC50 below about 10 µM
PGV04 binding DR = PGV04 binding, dose response counter-screen; 95 tested, 20% active; IC50, µM; AID 651937; shares compounds with PG9 binder; TR-FRET binding to control antibody PGV04
PG126 binding DR = counter-screen for PG9 binders: binding to control antibody PG126; shares compounds with PG9 binder; TR-FRET binding to antibody PG126, counterscreen; IC50, µM; 95 tested, 20% active
Rev-erbA confirm = Rev-erb alpha (human) modulation, hit confirmation; shares compounds with Rev-erbA mod; 3,000 tested, 61% active; activation, % at 25 µM; Rev-erb alpha FITC-DNA binding, fluorescence polarization, 90 min; AID 1259319;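 active means activation at or above a set limit, or at least 3 SD above the negative control mean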
RORg DNA counter = affects RORgamma DNA binding in a Rev-erb alpha counter-screen. shares compounds with Rev-erbA mod. purified RORgamma protein-FITC-DNA binding, fluorescence polarization. IC50, µM. 910 tested, 8% active. AID 1259320;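 active means Compounds whose fitted half-maximal concentration for disrupting protein-DNA binding is below 10 micromolar; the record names Rev-erb in its text, so the target is in doubt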
Hits are given with their value; i = inactive; nt = no result shown. The list is not random: actives were taken first. Their share in the collection is about 2%. Unless noted, no stated cut-off is given here; in the data, active means IC50 below about 9 µM; inactive means the rest.

SMILES	PG9 binder	NR2E3 ag-1	Neddylation inh	NR2E3 ag-2	Rev-erbA mod	PG9 binder conf	PGV04 Ab binding	Rev-erbA confirm	others
COC(=O)[C@]12C[C@H](CC(=O)N3CCCC3)C(=O)N(Cc3ccco3)C1=C[C@H](COCc1ccccc1)O[C@@H]2C	nt	nt	nt	nt	i	nt	nt	nt
CCC(=O)c1cn(CC(=O)Nc2cc(C)ccc2C)c2ccccc12	19	i	i	i	32	16	22	21
Cc1onc(-c2ccccc2)c1C(=O)Nc1nc(-c2cc(F)ccc2F)cs1	52	i	i	i	55	50	65	65	RORg DNA counter=i
CC(C)C(=O)Nc1cccc(C(=O)OCC(=O)c2ccc(Cl)cc2Cl)c1	53.1	i	i	i	18.9	40.3	58.2	i
Cc1ccccc1NC(=O)CSc1ccc(-c2ccco2)nn1	i	i	i	i	i	nt	nt	nt
COc1ccc(-c2c(C#N)c(N)nc(Sc3ccc(Cl)cc3)c2C#N)cc1	31	i	i	i	83	97	95	48	PG9 bind DR=8.5;PGV04 binding DR=4.4;PG126 binding DR=4.9;RORg DNA counter=i
Cc1ccc(C)c(Cn2c(=O)n(CCCC(=O)NCc3ccco3)c(=O)c3sccc32)c1	18	i	i	i	18	21	29	i
CCOC(=O)c1nn(-c2cccc(OC)c2)c2nc(CC)c(C#N)c(=O)n12	28	i	i	i	37	21	25	i
CCC(C)Nc1nc(C)nc2c1oc1ccccc12 (centres undefined)	i	i	i	i	i	nt	nt	nt
CCOc1ccc(-n2c(SC/C=C/c3ccccc3)nnc2-c2ccco2)cc1	nt	nt	nt	nt	i	nt	nt	nt
CCCc1nc2sc3c(=O)[nH]cnc3c2c2c1CCCC2	i	nt	nt	i	i	nt	nt	nt
COc1ccc(-c2nc(NC(=O)c3ccc(OCC(=O)Nc4ccc(F)cc4)c(OC)c3)sc2C)cc1	80.5	i	i	i	180.4	69.2	82.0	153.8	RORg DNA counter=i
COc1ccc(NC(=O)COC(=O)c2cc(SC)ccc2Cl)c(OC)c1	18.2	i	i	i	34.4	30.3	44.8	29.5
CC(=O)c1sc(NC(=O)c2cc(=O)c3ccccc3o2)nc1C	i	i	i	i	i	nt	nt	nt
O=C(c1ccc(CS(=O)Cc2ccc(Cl)cc2)o1)N1CCN(C2CCCCC2)CC1 (centres undefined)	i	i	i	nt	i	nt	nt	nt
CCC(C)C1NC(=O)C(CCN)NC(=O)C(NC(=O)C(CCN)NC(=O)C(NC(=O)C(CCN)NC(=O)CCCCC(C)C)C(C)O)CCNC(=O)C(C(C)O)NC(=O)C(CCN)NC(=O)C(CCN)NC(=O)C(C(C)CC)NC1=O (centres undefined)	nt	nt	nt	nt	i	nt	nt	nt
Cc1ccccc1C(=O)N(C)[C@H]1C[C@H]2c3[nH]c4c(-c5ccc6c(c5)OCO6)cccc4c3CCN2C[C@H]1[C@H](C)O	nt	nt	nt	nt	i	nt	nt	nt
CC(=O)Nc1ccc(Nc2nc3ccccc3nc2NS(=O)(=O)c2ccc(Cl)c([N+](=O)[O-])c2)cc1	i	i	i	nt	i	nt	nt	nt
CCOC(=O)N1CCC(NC(=O)c2ccc3c(c2)sc2nc(-c4ccccc4)cn23)CC1	21	i	i	i	63	21	38	41
O=C(COC(=O)c1sc2ccccc2c1Cl)Nc1ncc(Cl)cc1Cl	21	i	i	i	52	22	45	36	RORg DNA counter=i
Cc1c(-c2ccc(Cl)cc2)oc(=O)c2c(N)n(-c3ccccc3)nc12	36.2	i	i	i	48.6	30.6	39.5	49.0	RORg DNA counter=i
COc1ccc(-c2csc(NC(=O)c3ccccc3F)n2)cc1	i	i	i	i	i	nt	nt	nt
O=C(COC(=O)c1cccnc1SCC(=O)NCc1ccccc1)NCc1ccccc1	31.7	i	i	i	53.2	37.3	53.3	52.3	RORg DNA counter=i
Cc1ccc(CNC(=O)CS(=O)(=O)Cc2nc(-c3ccc(C)cc3)oc2C)cc1	28	i	i	i	28	20	53	i
CS(=O)(=O)NNC(=O)C1Cc2c(ccc3ccccc23)O1 (centres undefined)	i	i	i	i	i	nt	nt	nt
SMILES	PG9 binder	NR2E3 ag-1	Neddylation inh	NR2E3 ag-2	Rev-erbA mod	PG9 binder conf	PGV04 Ab binding	Rev-erbA confirm	others
Oc1ccc2ccccc2c1CN1CCOCC1	i	i	i	i	i	nt	nt	nt
CC(C)C[C@H](NC(=O)c1ccccn1)C(=O)N1CCC[C@H]1C(=O)NCc1ccccc1	i	nt	nt	nt	i	nt	nt	nt
COc1ccc(C(=O)Nc2scc(-c3ccc(Cl)cc3Cl)c2C(N)=O)cc1	9.8	i	i	i	62.0	i	19.0	55.6	RORg DNA counter=i
CCOc1ccc2nc(SCC(=O)Nc3cc(C)on3)c(C)cc2c1	28	i	i	i	58	33	51	i
NS(=O)(=O)c1ccc(CCNC(=O)CCCCCn2c(=S)[nH]c3ccc(Br)cc3c2=O)cc1	29.5	i	i	i	41.0	28.3	25.8	i	PG9 bind DR=i;PGV04 binding DR=i;PG126 binding DR=i
COCCNc1nc2c(S(=O)(=O)c3cc(C)ccc3C)nnn2c2ccccc12	45.6	i	i	i	45.4	28.7	55.3	19.2
CC1=C(C(=O)N2CCCCCC2)CC(CC(=O)NCc2cccs2)C(=O)N1Cc1ccccc1 (centres undefined)	i	i	i	nt	i	nt	nt	nt
COc1ccc(C(=O)NCC(=O)Nc2ccc(F)cc2)cc1OC	i	i	i	i	i	nt	nt	nt
COc1ccccc1N1C(=O)C2C(C(=O)c3ccccc3)=NN(c3ccc(Br)cc3)C2C1=O (centres undefined)	13	i	i	i	66	17	28	21
CC(=O)c1cccc(NC(=O)c2cc(-c3cccs3)on2)c1	24.2	i	i	i	33.5	28.9	46.5	i
Cc1ccc(-c2nnc(NCc3nc4ccccc4[nH]3)c3ccccc23)cc1S(=O)(=O)N(C)C	11.5	i	i	i	75.6	21.4	34.3	52.5	RORg DNA counter=i
Cc1ccccc1C(=O)NC1CCCCN(Cc2ccc(Cl)cc2)C1=O (centres undefined)	nt	nt	nt	nt	i	nt	nt	nt
Cc1cc(C)c(C#N)c(SCCS(=O)(=O)Cc2ccc(Cl)cc2)n1	11	i	i	i	36	22	31	18
CCOC(=O)CSc1nc2ccsc2c(=O)n1C1CCN(C(=O)OCC)CC1	nt	i	i	i	i	nt	nt	nt
COc1ccc2cc(C)c(SCC(=O)Nc3cc(C)on3)nc2c1	34	i	i	i	109	46	64	33	RORg DNA counter=i
Cc1cc(C)n(-c2nc(Nc3ccccc3C)nc(-n3nc(C)cc3C)n2)n1	i	nt	nt	i	i	nt	nt	nt
